For assay [1], the target named is T1, ATP-dependent Clp protease proteolytic subunit (Staphylococcus aureus (strain NCTC 8325)) (UniProt Q2G036).
T1 sequence (whole entry): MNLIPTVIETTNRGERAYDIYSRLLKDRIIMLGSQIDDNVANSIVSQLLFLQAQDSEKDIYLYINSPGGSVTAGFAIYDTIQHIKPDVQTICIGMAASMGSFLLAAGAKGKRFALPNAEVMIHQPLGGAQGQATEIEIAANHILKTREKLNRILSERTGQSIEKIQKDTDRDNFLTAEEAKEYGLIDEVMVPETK
Put plainly: Induction of thermal stabilization of ClpP in methicillin-resistant Staphylococcus aureus ATCC 33591 assessed as protein stability up to 83 degC pre-incubated for 2 hrs by CETSA method. The essentials: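 MRSA grown at 37 °C in TSB with DMSO or 100 µM compound 2 h; cells in TE buffer (~4×10⁹ CFU/mL), lysostaphin 37 °C 30 min; supernatant heated 5 min at set temperatures, 3 min RT, ice, spun 20,000 g 20 min; soluble ClpP by western blot with polyclonal anti-ClpP.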

A short description of assay [2]: Inhibition of human ClpP (57 to 277 residues) expressed in Escherichia coli […] pre-incubated for 10 mins before Ac-WLA-AMC addition and measured after 1 hr by fluorescence based assay relative to control. The method, boiled down:
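hClpP (3.5 μM monomer) in 25 mM Tris-HCl pH 8.0, 100 mM KCl. Preincubated 10 min at RT with inhibitor, two-fold dilutions over 8 steps from 100 μM. Then 100 μM Ac-WLA-AMC, 380/440 nm for 1 h at 37 °C, slopes normalized to DMSO. Thrice, triplicate wells.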

Assay [3] deals with T2, ATP-dependent Clp protease proteolytic subunit (Staphylococcus aureus (strain NCTC 8325), UniProt Q2G036).
T2 sequence (Q2G036 whole entry): T1 sequence (whole entry)
Put plainly: (§1) Inhibition of N-terminal His6-sumo-tagged full length Staphylococcus aureus ClpP expressed in Escherichia coli […] pre-incubated for 10 mins before Suc-LY-AMC addition and measured after 1 hr by fluorescence based assay. The method, boiled down: (§2)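 SaClpP (1 μM monomer) in 100 mM Hepes pH 7.0, 100 mM NaCl. Preincubated 10 min at RT with inhibitor, two-fold dilutions over 8 steps from 100 μM. Suc-LY-AMC at 200 μM, 380/440 nm recorded for 1 h at 37 °C, slopes normalized to DMSO. For kinact/Ki, inhibitor premixed with substrate and reaction started by enzyme, fitted by least squares. Thrice, triplicate wells.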

Assay [4] has as its target T1, ATP-dependent Clp protease proteolytic subunit (Staphylococcus aureus (strain NCTC 8325)). The description is as §1. The essentials: as §2

Each structure is given as a SMILES string. pIC50: −log10 of the molar value. Calls of active or inactive are those of the source. The rule behind the calls is not given here.

Drawing on ChEMBL document CHEMBL4402562, “Discovery of Novel Peptidomimetic Boronate ClpP Inhibitors with Noncanonical Enzyme Mechanism as Potent Virulence Blockers in Vitro and in Vivo” (J Med Chem, 2020), this text covers Activity, IC50 and inhibition for one molecule.

Regarding `CC(C)C[C@H](NC(=O)[C@H](Cc1c[nH]c2ccccc12)NC(=O)c1cc(Cl)ccc1Cl)B(O)O`, the result in assay [1] was Active. The pIC50 was 4.60 to 5.52 in assay [2] and 6.05 in assay [3]. For the same molecule, in assay [4], the inhibition result is “Dose-dependent effect”.
